Test results as given in ChEMBL document CHEMBL1134657, “Inhibition of cancer cell growth by ruthenium(II) arene complexes” (J Med Chem, 2001).

System: A2780
Test: Concentration required to inhibit 50% growth of A2780 human ovarian cancer cells.
Format: functional, cell-based
Procedure, shortened: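 A2780 cells kept at 37 °C, 5% CO2, seeded at 1 × 10^4 cells per well, grown 72 h, then exposed for 24 h to complexes freshly dissolved in deionized water and diluted in RPMI to final 0.1, 1, 10 and 100 µM, in duplicate. Drug medium removed, cells washed with PBS, regrown in fresh medium and counted on day 7 by Coulter counter.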

Substance | IC50
CARBOPLATIN | 6 µM
CISPLATIN | 0.5 µM
[(nu6-C6H5C6H5)RuCl(N-ethylethylenediamine)]PF6 | 6 µM
[(nu6-C6H5CO2CH3)RuCl(ethylenediamine)]PF6 | 55 µM
[(nu6-C6H6)RuCl(ethylenediamine)]PF6 | 17 µM
[(nu6-C6H6)RuI(ethylenediamine)]PF6 | 20 µM
[(nu6-p-cymene)RuBr(CH3CN)2]PF6 | > 150 µM
[(nu6-p-cymene)RuCl2(isonicotinamide)] | > 150 µM
[(nu6-p-cymene)RuCl(ethylenediamine)]PF6 | 9 µM
[(nu6-p-cymene)RuI(ethylenediamine)]PF6 | 8 µM
